Laboratory results reported in the RNAGym collection of RNA variant scans (doi:10.1126/science.aae0568).
Variants at the floor of the assay were thinned out.

B1: tRNA (parent)
chain: GUUCCGUUGGCGUAAUGGUAACGCGUCUCCCUCCUAAGGAGAAGACUGCGGGUUCGAGUCCCGUACGGAACG

Variants of: B1
Assay: yeast fitness relative to wild type (ratio to wild type); higher = fitter; tRNA-Arg(CCU), competitive growth, 37 C, YPD
Summary of the method: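 Variants of the tRNA-Arg(CCU) gene were chemically synthesised with a 3% per-site mutation rate across 69 sites and placed at the native genomic locus in Saccharomyces cerevisiae. Six parallel replicates of the pooled strains were competed in YPD at 37°C for 24 hours, and gene amplicons from the start and end populations were read by 100-nucleotide paired-end sequencing. Darwinian fitness relative to wild type was derived from changes in genotype frequencies. Genotypes required ≥ 100 starting reads, and estimates < 0.5 were set to 0.5.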

Row | Variant | yeast fitness
1 | GUUCCGUUCGCGUAAUCGUAACGCGUGUCCCUCCAAAGGAGAAGACUGAGGGUUCGAGUCCCGUACGGAACG | ≤ 0.5
2 | GUUCCGUUCGCGUAAUCGUAACGCGUCUCCCUCCUAAGCAGAAGACUGCGGGUUCGAGUCCCGUACGGAUCG | ≤ 0.5
3 | GUUCCGUUCGCGUAAUGCUAACGCGUCUCCCUCCUAAGGAGAAGACUGGGGGUUCGAGUCCCAUUCGGAACG | ≤ 0.5
4 | GUUCCGUUCGCGUAAUGCUAACGCGUCUCCCUCCUAAGGAGAAAACUGCGGGUUCGAGUCCCGUACGGAACG | 0.526
5 | GUUCCGUUCGCGUAAUGGUAACACGUCUCCCUCCUCAGGAGAAGACUGCGGGUUCGAGUCCCGUACGGAACG | 0.777
6 | GUUCCGUUCGCGUAAUGGUAACACGUCUCCCUCCUAAGGCAAAGACUGCGGGUUGGAGUCCCGUACGGAACG | ≤ 0.5
7 | GUUCCGUUCGCGUAAUGGUAACACGUCUCCCUCCUAAGGAGAUGACUGCGGGUUCGUGUCCCGUACGGAACG | 0.561
8 | GUUCCGUUCGCGUAAUGGUAACACGUCUCCCUCCUAAGGAGAAGACUGCAGGUUCGAGUCCCGUACGGAACG | ≤ 0.5
9 | GUUCCGUUCGCGUAAUGGUAACCCGUCUCCCUCCUAAGGAGAAGACUGCGGGUUCGAGUCCCGUACGGAACG | 0.573
10 | GUUCCGUUCGCGUAAUGGUAACCCGUCUUCCUCCUCAGGAGAAGACUGGGGGUUCGAGUCCCGUACGGAACG | ≤ 0.5
11 | GUUCCGUUCGCGUAAUGGUAACGCAUCUCCCUCCUAAGGAGAAGACUGCGGGUUCGAGUCCCGUACGGAACG | 0.721
12 | GUUCCGUUCGCGUAAUGGUAACGCGUCUCCCUCCUAAAGAGAAGACUGCGGGUUCGAGUCCCGUGCGGAACG | 0.519
13 | GUUCCGUUCGCGUAAUGGUAACGCGUCUCCCUCCUAACGAGAAGACUGCGGGUUCGAGUCCCGUACGGAACG | 0.546
14 | GUUCCGUUCGCGUAAUGGUAACGCGUCUCCCUCCUAACGAGAAGACUCCGGGUUCGAGUCCCGUACGGAACG | 0.582
15 | GUUCCGUUCGCGUAAUGGUAACGCGUCUCCCUCCUAAGCAAAUGACUGCGGGUUCGAGUCCCGUACGGAACG | ≤ 0.5
16 | GUUCCGUUCGCGUAAUGGUAACGCGUCUCCCUCCUAAGGACAAGACUGCGGGUUCGAGUCCCGUACGGAACG | 0.575
17 | GUUCCGUUCGCGUAAUGGUAACGCGUCUCCCUCCUAAGGAGAACACUGCGGGUUCGAGUCUCGUACGGAACG | 0.584
18 | GUUCCGUUCGCGUAAUGGUAACGCGUCUCCCUCCUAAGGAGAAGACUACGGGUUCGAGUCCCGUACGGAACG | 0.705
19 | GUUCCGUUCGCGUAAUGGUAACGCGUCUCCCUCCUAAGGAGAAGACUACGGGUUCGAGUCCCGUACGGCACG | 0.627

Row | Variant | yeast fitness
20 | GUUCCGUUCGCGUAAUGGUAACGCGUCUCCCUCCUAAGGAGAAGACUCCGGGUUCGAAUCCCGUACGGAUCG | 0.552
21 | GUUCCGUUCGCGUAAUGGUAACGCGUCUCCCUCCUAAGGAGAAGACUGCCGGUUCGAGUCCCGUACGGAACG | 0.514
22 | GUUCCGUUCGCGUAAUGGUAACGCGUCUCCCUCCUAAGGAGAAGACUGCGCAUUCGAGUCCCGUACGGAACG | ≤ 0.5
23 | GUUCCGUUCGCGUAAUGGUAACGCGUCUCCCUCCUAAGGAGAAGACUGCGGUUUCGAGUCCCGUACGGAACG | 0.502
24 | GUUCCGUUCGCGUAAUGGUAACGCGUCUCCCUCCUAAGGAGAAGACUGCGGGUUCGAGUCCCAUAUGGAACG | ≤ 0.5
25 | GUUCCGUUCGCGUAAUGGUAACGCGUCUCCCUCCUAAGGAGAAGACUGCGGGUUCGAGUCCCGUACCGAACG | 0.746
26 | GUUCCGUUCGCGUAAUGGUAACGCGUCUCCCUCCUAAGGAGAAGACUGCGGGUUCGAGUCCCGUACGCAACG | 0.777
27 | GUUCCGUUCGCGAAAUGGUAACGCAUCUCCCUCCUAAGGCGAAGACUGCGGGUUCGCGUCUCGUACAGAACG | ≤ 0.5
28 | GUUCCGUUCGCGAAAUGGUAACGCAUCUCCCUCCUAAGGCGAAGACUGCGGGUUCGAGUCCCGUACCGAACG | ≤ 0.5
29 | GUUCCGUUCGCGAAAUGGUAACGCGUCUCCCUCCUAAGGAAAAGACUGCGGGUUCGAGUCCUGUACGGAACG | ≤ 0.5
30 | GUUCCGUUCGCGCAAUGGUGACGCGUCUCCGUCCUAAGGAGAAGACUGCGGGUUCGGGUCCCGUACGGAACG | ≤ 0.5
31 | GUUCCGUUCGCGCAAUGGUAACGCGUCUCCCUCCUAAGGAGAAGACUGCGGGUUCGAGUCCCGUACGGCACG | 0.564
32 | GUUCCGUUCGCGCAAUGGUAACGCGUCUCCGUCCUAAGGAGAAGACUGCGGGUUCGGGUCCCGUACGGAACG | ≤ 0.5
33 | GUUCCGUUCGCGCAAUGGUAACGCGUCUCCGUCCUAAGGAGAAGACUGCGGGUUCGAGUCCCGUUCGGAACG | ≤ 0.5
34 | GUUCCGUUCGCGCAAUGGUAACGCGUCUCCCUCCUAAGGAGAAGACUGCGGGUUUGCGUCCCGUACGGAACG | ≤ 0.5
35 | GUUCCGUUCGCGGAAUGGUAACGCGUCUCCCUCCUAACGAGAAGGCUGCGGGUUCGAGUCCGGUACGGAACG | ≤ 0.5
36 | GUUCCGUUCGCGGAAUGGUAACGCGUCCCCCUCCUAAGGACACGUCUGGGGGGUCGAGUCCCGUACGGCACG | 0.611
37 | GUUCCGUUCGCGUAAAGGUAACGUGUCUCUCUCCUAAGGAGAAGACUGCGGGUUCGAGUCCCGUACGGAACG | 0.533
